This data set deals with MS2 coat protein. Put plainly: apparent Kd, MS2 coat protein; higher = weaker binding; RNA-MaP array; FMN 200 µM where present. A digest of the protocol:
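Binding was read on Illumina sequencing-chip clusters where stalled E. coli RNA polymerase had transcribed each design. A titration of SNAP-549-labelled MS2 coat protein began at 0.7 or 1.5 nM and doubled to 3 µM, once without ligand and once with constant ligand, in 100 mM Tris-HCl pH 7.5, 80 mM KCl, 4 mM MgCl2, BSA, DTT, yeast tRNA and Tween-20. The apparent Kd is the median of filtered per-cluster binding-curve fits, based on green signal normalised to red-channel RNA signal and control-cluster median Fmax.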

Where [1] appears, read: designed as: OFF switch for flavin mononucleotide, no ligand.
The mark [2] stands for this setting: ligand present: flavin mononucleotide, designed as: OFF switch for flavin mononucleotide.
[3] abbreviates: designed as: ON switch for flavin mononucleotide, no ligand.
Where [4] appears, read: ligand present: flavin mononucleotide, designed as: ON switch for flavin mononucleotide.

With “UUAAAUCAUGUAGGAUAUGCAUGGCGAAGCUACGCAGAAGGACAUGAGGAUCACCCAUGUUCUAGCUACCGGAUACGGUGGCAA”, the “apparent Kd” value was 21.5 nM under setting [1] and 87.4 nM under setting [2].

As for “CUGUCGAUAUCAGGAUAUCGAUUAACUACAUGAGGAUCACCCAUGUUGACAUGGAAUAUAACUUGCGAGAAGGGAUAACGAUAG”, the “apparent Kd” value stood at 23.4 nM under setting [3] and 13.8 nM under setting [4].

Regarding “AAAAUCAAAUCAGGAUAUUCAUACACUACAUACGGAGAAGGGAUACAAUCAUGAGGACAUGAGGAUCACCCAUGUUGUGACCAU”, the “apparent Kd” value by setting is: under setting [3], 102 nM; under setting [4], 54.8 nM.

On to “GUGGUACAUGAGGAUCACCCAUGUCAGGAUAUCGUGUGUUUUUUUUCGGCCGCGCGUGCGAGAAGGGACGUCUU”, for which the “apparent Kd” value is, setting by setting: under setting [1], 19.6 nM; under setting [2], 19.4 nM.

As to “UUUUCUCGUGAGAAGGACAUGAGGAUCACCCAUGUAGGAUAUCGUGGGAGACAGGAAUUGAAUCUUCGGAUUCAAUUCCAGUCU”, the “apparent Kd” value under setting [3] worked out at 107 nM and the “apparent Kd” value under setting [4] was found to be 10.1 nM.

For “CGCUACGUUUCGUAGCAGUGUCAUCGAGAAGGCCCUGACAUGAGGAUCACCCAUGUUGUUACAUGGGAGGAUAUCGAUGAUACU”, the “apparent Kd” value was determined as 13.4 nM under setting [3] and 5.25 nM under setting [4].

In the case of “AAUAAACUCACAGGAUAUAGCAUAGGUCGCGUGAACUUACAGGCGACUAUGCUAGAAGGGUGACCACAUGAGGAUCACCCAUGU”, the “apparent Kd” value came to 734 nM under setting [3] and 145 nM under setting [4].

For “UAAGUCUAAUGAGGAUAUCGUUAUCAAAGAUAAUGAGAAGGCAUACAAUCAUGAGGACAUGAGGAUCACCCAUGUUGUGACCAU”, the “apparent Kd” value reads like this: under setting [3], 40.9 nM; under setting [4], 17.6 nM.

Take “UUGAAUUUAAACAUGAGGAUCACCCAUGUGUCAUAGUUGAUAUAGGAUAUGCUUAUACUUUGAAAGCAGAAGGAUGACGAUACU”: the “apparent Kd” value worked out at 26.3 nM under setting [3] and 11.9 nM under setting [4].

“AAACACAAACAUGAGGAUCACCCAUGUUAUGAAAAUACUGGGAGAAGGGCGAUUGCAAAGCAAUCGCAGGAUAUUCGUAUUGUG”: the “apparent Kd” value under setting [3] stood at 76.7 nM and the “apparent Kd” value under setting [4] worked out at 16.1 nM.

As for “AACAGUAGAGGAUAUACAUGAGGAUCACCCAUGUGAUAAUUACGUGGCGUACCACGAUGUAGAAGGCUACUGGA”, the “apparent Kd” value turned out to be 144 nM under setting [1] and 36.2 nM under setting [2].

As for “UAUAGUGGCGUAGGAUAUCUGCGUACAUGAGGAUCACCCAUGUCUCCCAGCAGCUGAUCUGGGACAGAGAAGGGCGACCGCAUA”, the “apparent Kd” value under setting [3] amounted to 157 nM and the “apparent Kd” value under setting [4] is 63.6 nM.

Regarding “GCGAAUUAGUGAGGAUAUACAUAAUUUAUAACUGUAGAAGGCACAAUCCUCAAGACAUGAGGAUCACCCAUGUGGUAUUACGCU”, the “apparent Kd” value runs as follows: under setting [1], 151 nM; under setting [2], 911 nM.

On to “GUAGCAUUAUAAGGAUAUUCAUACCGGAAACGGACAUGAGGAUCACCCAUGUGGCGAAAGCCUUGGGAGAAGGUAUUAUGCUAC”, for which the “apparent Kd” value runs as follows: under setting [3], 537 nM; under setting [4], 24.9 nM.

In the case of “AUAUUUGUUUAGAAGGACAUGAGGAUCACCCAUGUCGCUGGGCGCGGGAAACCGUGCGCGGCCAUGUAGGAUAUAGGGAGAUAU”, the “apparent Kd” value under setting [1] was 38.7 nM and the “apparent Kd” value under setting [2] was 24.3 nM.

Consider “AUAUUGUGAGGAUAUCAGGUGUGCUAGCGUACUGGUACAUCUGAGAAGGCACAUGAGGAUCACCCAUGUUUCUU”, for which the “apparent Kd” value was determined as 15.6 nM under setting [1] and 39.6 nM under setting [2].

Regarding “CAUCUCUAUGUAGGAUAUAGGACAACAACAGCACUAGAAGGACAUGAGGAUCACCCAUGUACACUACUCGCGUCAUCGUCUCGC”, the “apparent Kd” value reads like this: under setting [1], 6.01 nM; under setting [2], 6.22 nM.

For the sequence “UUCAUGUGAGGAUAUGCGGCAUCAGGUGGGCCUGUCGCUGAGCAGAAGGCACAUGAGGAUCACCCAUGUGCUCC”, the “apparent Kd” value was determined as 16.4 nM under setting [1] and 41.6 nM under setting [2].

As for “CGAAAUGAUAGAGGAUAUGUUUAACAUGAGGAUCACCCAUGUGACAUGGGAUUAAUAUAUAACUUACAGAAGGCUAUUCAAUCG”, the “apparent Kd” value reads like this: under setting [1], 38.7 nM; under setting [2], 52.1 nM.

On to “UGGGAACGAGGAUAUCGAUGGUGGAACAUGAGGAUCACCCAUGUAUGAGAUAGUGUAGGGCGAGAAGGCGUUAAGU”, for which the “apparent Kd” value reads like this: under setting [1], 94.8 nM; under setting [2], 66.5 nM.

In the case of “GGUACCAACACAGGAUAUCCUAUCCUUUGGGUAGGAGAAGGGUGAAACAUGAGGAUCACCCAUGUGGUGCCAGGGCGUGAGCCC”, the “apparent Kd” value reads like this: under setting [3], 1230 nM; under setting [4], 206 nM.

Regarding “CCCUAAUAUCGAGGAUAUGUCUAGACACAUGAGGAUCACCCAUGUAUGUGUAUAGAAGGCGAUAUUAACAGCAUGUUACAUCCC”, the “apparent Kd” value by setting is: under setting [3], 46.2 nM; under setting [4], 21.7 nM.

Consider “ACAUUUGGAGGAUAUACCGCUAAGUCAAAUGCAGACCUCCCACAUGAGGAUCACCCAUGUAGAAGGUCAUCUGG”, for which the “apparent Kd” value by setting is: under setting [1], 17.1 nM; under setting [2], 17.6 nM.

Take “AAGUCAGCAGGAUAUGCGAUGGUGGGCUAGGUAGCUUGCCCACAUGAGGAUCACCCAUGUAGAAGGGCUGGCUA”: the “apparent Kd” value under setting [1] was determined as 72 nM and the “apparent Kd” value under setting [2] was determined as 48.7 nM.

“GGUAGACAUGAGGAUCACCCAUGUGAGGAUAUCGUCAUAGAUGCAAAAGCAUCUAUGACGAGAAGGUACAUGCC”: the “apparent Kd” value reads like this: under setting [1], 33.1 nM; under setting [2], 34.3 nM.

As for “GAGCGAAAGCUCAAUGUCGAUAGCAGAAGGACAUGUAAAAUCAUGAAAACAUGAGGAUCACCCAUGUAGGAUAUGCUAUCGACU”, the “apparent Kd” value was 23 nM under setting [1] and 371 nM under setting [2].

Consider “GUAUCUCCUGACAUGAGGAUCACCCAUGUUUAAUUAUUAAAUCAGGAUAUCCUCUCGAAACGAGAGGAGAAGGGAUAAGAUACU”, for which the “apparent Kd” value runs as follows: under setting [3], 5.66 nM; under setting [4], 5.72 nM.

Regarding “AAAAAACAUGAGGAUCACCCAUGUAAAAAAAUCACAGGAUAUAAGGUCGCGAAAGCGACCUUAGAAGGGUGAUCCU”, the “apparent Kd” value stood at 20.1 nM under setting [3] and 20.1 nM under setting [4].

For “GCCAUCGUAUGAGGAUAUGGCACCGAAACGGUGCCAGAAGGCAUGUCUAUAGACAUGAGGAUCACCCAUGUGUUAUCGAUGGCA”, the “apparent Kd” value turned out to be 146 nM under setting [3] and 14.8 nM under setting [4].

Take “AAUUAUUUACAGAAGGAGUAAGAUUAUGUAUUACUAGGAUAUGUUCACAUGAGGAUCACCCAUGUACUAGUUGGUUUUUUAUGU”: the “apparent Kd” value is 10.5 nM under setting [1] and 17.1 nM under setting [2].

In the case of “GGGCCGGUGGAGAAGGAGCUUGCAAAAUGCAUGCUAGGAUAUCCACAUGAGGAUCACCCAUGUGGGAAUAUCUGGUUUUCACAG”, the “apparent Kd” value reads like this: under setting [1], 3.98 nM; under setting [2], 5.05 nM.

As to “GCUAGUAUUGCAGGAUAUUGAGAAUAAUUAUUACAAGAAGGGCAUAACAUGAGGAUCACCCAUGUAUUCCUUAAUGAUACUAGC”, the “apparent Kd” value under setting [1] came out at 6.31 nM and the “apparent Kd” value under setting [2] came out at 7.13 nM.

In the case of “GGGUACCUCGGAGGAUAUCAUGUAAAUACAUGAGGAUCACCCAUGUCGAUGGAGACAUCGGAGAUUGAGAAGGCCGAUGUACCG”, the “apparent Kd” value is 168 nM under setting [3] and 9.32 nM under setting [4].

Take “ACUCCUCCUGUUAGGAUAUGCAUCGGGCUUCCGCAGCAGAAGGAACAUGAGGAUCACCCAUGUCAAAUAAAAUC”: the “apparent Kd” value reads like this: under setting [1], 19.6 nM; under setting [2], 155 nM.

Take “UAAAUUUUGUAAGGAUAUACACGAGAUUCAAGUGUAGAAGGUACUUACAUGAGGAUCACCCAUGUAUACAUGGAUACUAGAUAU”: the “apparent Kd” value by setting is: under setting [3], 209 nM; under setting [4], 103 nM.

As for “GCCCUCGCUGAGGAUAUUAUCUGGCUCGACUGAUAAGAAGGCAGUACAUGAGGAUCACCCAUGUGGUUCGUUCG”, the “apparent Kd” value reads like this: under setting [1], 50.5 nM; under setting [2], 142 nM.

The record behind these values is the EternaBench riboswitch data.
